One assay is filed under the species Bos taurus. The experiment in a line: Induction of bovine brain tubulin polymerization at 3 uM after 30 mins by SDS-PAGE. The procedure, abridged:
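Tubulin (2.5 μM) in 0.1 M MES, 1 mM EGTA, 1 mM MgCl₂ with 2 mM GTP, incubated with drug at 3 μM for 30 min at 37 °C. Polymer pelleted at 120000g, 37 °C, 1 h. Pellet dissolved in SDS sample buffer and analysed by SDS-PAGE.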

For the next assay, the system named is MCF7. Kind of assay: Antiproliferative activity against human MCF7 cells after 96 hrs by SRB method. It counts as functional, cell-based. As to conditions: MCF7, 96 h. Put shortly: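 MCF-7 cells grown in RPMI plus 10% fetal bovine serum, seeded at 2000 per well. Increasing drug concentrations added 18 h post-plating. Incubation for 96 h at 37 °C, with the later fixation allowing for growth rate, then SRB staining. IC50 is the concentration giving 50% growth inhibition.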
(In SRB staining, fixed cells bind dye roughly in proportion to their protein.)

In a further assay the test system is A549. Kind of assay: Antiproliferative activity against human A549 cells after 72 hrs by SRB method. It counts as functional, cell-based. The settings on record: A549, 72 h. Put shortly:
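Cells kept in RPMI with 10% FBS; 800 A549 cells seeded per well, drugs added at increasing concentrations 18 h after plating. Incubated 72 h at 37 °C, then fixed and stained with SRB. IC50 taken as concentration inhibiting growth by 50%.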

The source of these data is ChEMBL document CHEMBL1821634, “Design and synthesis of (+)-discodermolide-paclitaxel hybrids leading to enhanced biological activity” (J Med Chem, 2011).

Molecules are shown by their SMILES. The source made the active and inactive calls. The calls are words filed in the database; no cut-off is given here.

Regarding `C=C/C=C\[C@H](C)[C@H](OC(=O)NCCCNC(=O)c1cccc(N=[N+]=[N-])c1)[C@@H](C)[C@H](O)[C@@H](C)C/C(C)=C\[C@H](C)[C@@H](O)[C@@H](C)/C=C\[C@@H](O)C[C@@H]1OC(=O)[C@H](C)[C@@H](O)[C@H]1C`, in the assay listed under Bos taurus, the result was Active. Besides, the results for the IC50 in the assay with MCF7 and in the assay with A549 were 1.66 nM and 1.05 nM, respectively.
Regarding `C=C/C=C\[C@H](C)[C@H](OC(=O)NCCNC(=O)c1ccc(N=[N+]=[N-])cc1)[C@@H](C)[C@H](O)[C@@H](C)C/C(C)=C\[C@H](C)[C@@H](O)[C@@H](C)/C=C\[C@@H](O)C[C@@H]1OC(=O)[C@H](C)[C@@H](O)[C@H]1C`, the result in the assay filed under Bos taurus was Active. Also, the concentration for half-maximal inhibition (IC50) (in general, the midpoint of a concentration-inhibition curve) with MCF7 stood at 3.64 nM; in the assay with A549, 5.61 nM.
With `C=C/C=C\[C@H](C)[C@H](OC(=O)NCCCNC(=O)c1ccc(C2(C(F)(F)F)N=N2)cc1)[C@@H](C)[C@H](O)[C@@H](C)C/C(C)=C\[C@H](C)[C@@H](O)[C@@H](C)/C=C\[C@@H](O)C[C@@H]1OC(=O)[C@H](C)[C@@H](O)[C@H]1C`, the outcome in the assay listed under Bos taurus was Active. Moreover, the IC50 in the assay with MCF7 is 1.92 nM; in the assay with A549, 2.64 nM.
As for `C=C/C=C\[C@H](C)[C@H](OC(=O)NCCCCNC(=O)c1ccc(N=[N+]=[N-])cc1)[C@@H](C)[C@H](O)[C@@H](C)C/C(C)=C\[C@H](C)[C@@H](O)[C@@H](C)/C=C\[C@@H](O)C[C@@H]1OC(=O)[C@H](C)[C@@H](O)[C@H]1C`, the result in the assay listed under Bos taurus was Active. Besides, the IC50 in the assay with MCF7 was 2.71 nM; in the assay with A549, 3.76 nM.
The matching figures for `C=C/C=C\[C@H](C)[C@H](OC(N)=O)[C@@H](C)[C@H](O)[C@@H](C)C/C(C)=C\[C@H](C)[C@@H](O)[C@@H](C)/C=C\[C@@H](O)C[C@@H]1OC(=O)[C@H](C)[C@@H](O)[C@H]1C` [DISERMOLIDE]: “Active”, 7.98 nM and 9.34 nM.
The matching figures for `C=C/C=C\[C@H](C)[C@H](OC(=O)NCCCNC(=O)c1ccc(N=[N+]=[N-])cc1)[C@@H](C)[C@H](O)[C@@H](C)C/C(C)=C\[C@H](C)[C@@H](O)[C@@H](C)/C=C\[C@@H](O)C[C@@H]1OC(=O)[C@H](C)[C@@H](O)[C@H]1C`: “Active”, 1.9 nM and 1.21 nM.
Turning to `CC(=O)O[C@H]1C(=O)[C@@]2(C)[C@H]([C@H](OC(=O)c3ccccc3)[C@]3(O)C[C@H](OC(=O)[C@H](O)[C@@H](NC(=O)c4ccccc4)c4ccccc4)C(C)=C1C3(C)C)[C@]1(OC(C)=O)CO[C@@H]1C[C@@H]2O` [PACLITAXEL], the concentration for half-maximal inhibition (IC50) stood at 0.91 nM with MCF7 and 3.14 nM in the assay on A549.
